From ChEMBL document CHEMBL2202970, “Nonsteroidal androgen receptor ligands: versatile syntheses and biological data” (2012) come the findings set out here.

For test [1], the system named is LNCaP. Description: Cytotoxicity against human LNCAP cells assessed as growth inhibition at 2 to 20 uM after 144 hrs by SRB assay. Type of test: functional, cell-based. The gist of the method:
(§1)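 LNCaP and AR-overexpressing LNCaP-AR (3–5-fold higher AR) prostate cancer cells were incubated 144 h with scalar concentrations from 0.02 to 20 μM. Sulforhodamine B read-out was used for growth inhibition (IG50) and cytocidal (LC50) values. Results are the average of three independent experiments.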

A further test deals with LNCaP-AR. Description: Cytotoxicity against human LNCaP-AR cells assessed as growth inhibition at 2 to 20 uM after 144 hrs by SRB assay relative to control. Type of test: functional, cell-based. A digest of the protocol: as §1
(Sulforhodamine B stains cellular protein and so reports cell mass.)

Test [2] addresses T1, Androgen receptor (Homo sapiens) (UniProt P10275).
T1 sequence (whole entry): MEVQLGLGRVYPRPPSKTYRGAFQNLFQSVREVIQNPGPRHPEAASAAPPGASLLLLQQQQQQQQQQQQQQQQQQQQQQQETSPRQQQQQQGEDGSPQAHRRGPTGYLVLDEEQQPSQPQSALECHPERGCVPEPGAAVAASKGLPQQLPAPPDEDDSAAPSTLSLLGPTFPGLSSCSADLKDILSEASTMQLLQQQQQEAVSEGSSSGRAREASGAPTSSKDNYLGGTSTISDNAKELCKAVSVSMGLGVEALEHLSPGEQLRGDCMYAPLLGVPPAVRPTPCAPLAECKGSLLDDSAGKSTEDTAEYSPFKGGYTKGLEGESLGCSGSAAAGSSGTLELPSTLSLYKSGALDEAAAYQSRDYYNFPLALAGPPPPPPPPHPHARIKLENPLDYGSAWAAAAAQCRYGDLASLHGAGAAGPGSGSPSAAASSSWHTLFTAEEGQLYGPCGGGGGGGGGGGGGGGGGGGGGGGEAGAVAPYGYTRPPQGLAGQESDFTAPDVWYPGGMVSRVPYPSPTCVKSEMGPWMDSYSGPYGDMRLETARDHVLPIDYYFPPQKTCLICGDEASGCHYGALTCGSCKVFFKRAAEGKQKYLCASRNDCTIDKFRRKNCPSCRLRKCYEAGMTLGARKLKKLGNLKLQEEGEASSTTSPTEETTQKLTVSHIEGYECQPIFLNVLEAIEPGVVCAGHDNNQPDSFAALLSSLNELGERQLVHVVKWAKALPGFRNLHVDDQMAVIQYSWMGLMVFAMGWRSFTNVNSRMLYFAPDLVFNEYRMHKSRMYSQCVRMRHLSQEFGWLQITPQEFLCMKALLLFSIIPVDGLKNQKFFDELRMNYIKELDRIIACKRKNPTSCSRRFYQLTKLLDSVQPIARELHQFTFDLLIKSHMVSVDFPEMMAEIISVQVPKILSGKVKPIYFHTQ
In words: Agonist activity at AR receptor in human LNCAP cells at 10 nM to 10 uM by ARE-luciferase reporter gene assay. Type of test: functional, cell-based. A digest of the protocol: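 Androgen-responsive LNCaP cells plated subconfluent (60–70%) in phenol red-free DMEM with 5% charcoal-stripped serum for 48 h, then transfected with 0.3 μg 3416-pTK-TATA-Luc ARE reporter. After 24 h, cells were exposed for 24 h to compounds (10 nM to 10 μM) without or with 10 nM R1881. Lysate luciferase expressed as fold induction; three independent experiments.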

In test [3] the target is T1, Androgen receptor (Homo sapiens). Description: Antagonist activity at human AR expressed in COS7 cells receptor assessed as inhibition of androgen-induced transcriptional activation at 10 nM to 10 uM by ARE-luciferase reporter gene assay. Type of test: functional, cell-based. The conditions noted are these: COS-7. The gist of the method:
(§2)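 AR-negative Cos-7 cells plated subconfluent (60–70%) in phenol red-free DMEM with 5% charcoal-stripped serum for 48 h, then cotransfected with 0.3 μg 3416-pTK-TATA-Luc and 1.5 μg pSG5-hAR or empty pSG5. After 24 h, stimulated 24 h with 10 nM R1881 plus compounds. Lysate luciferase as fold induction; hAR checked by Western blot; three experiments.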
For orientation: A reporter such as luciferase makes a cellular process visible.

Test [4] shares this target. In words: Antagonist activity at AR receptor in human LNCAP cells assessed as inhibition of R1881-induced transcriptional activation at 10 nM to 10 uM by ARE-uciferase reporter gene assay. Type of test: functional, cell-based. The gist of the method: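 LNCaP cells at 60–70% confluence, plated in phenol red-free DMEM with 5% charcoal-stripped serum, then transfected after 48 h with 0.3 μg 3416-pTK-TATA-Luc reporter. 24 h later, stimulated for 24 h with 10 nM R1881 with or without test compound (10 nM–10 μM). Luciferase activity in lysates was expressed as fold induction. Three independent experiments were averaged.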

Test [5] relates to LNCaP. In words: Induction of apoptosis in human LNCAP cells at 20 uM after 144 hrs by […]. Type of test: functional.
Test [6] deals with LNCaP. In words: Cytocidal activity in against human LNCAP cells after 144 hrs by SRB assay. Type of test: functional. The conditions noted are these: read-out: LC50 (the source's name). The gist of the method:
as §1

Test [7] is described as follows: Cytocidal activity in human LNCaP-AR cells after 144 hrs by SRB assay. Type of test: functional. The conditions noted are these: read-out: LC50 (the source's name). A digest of the protocol:
as §1

Test [8] concerns the target T1, Androgen receptor (Homo sapiens). In words: Antagonist activity at human AR expressed in COS7 cells receptor assessed as inhibition of R1881-induced transcriptional activation at 10 uM by ARE-luciferase reporter gene assay. Type of test: functional, cell-based. The note with it: COS-7. A digest of the protocol: as §2
Test [9] can be described thus: Induction of apoptosis in human LNCaP-AR cells at 20 uM after 144 hrs by propidium iodide staining based flow cytometry analysis. Type of test: functional. (In flow cytometry, cells or beads pass a laser one at a time.)
Test [10] can be described thus: Growth inhibition in human LNCaP-AR cells after 144 hrs by SRB assay. Type of test: functional. The gist of the method: as §1

Each structure is given as a SMILES string. Calls of active or inactive are those of the source. No cut-off for these calls is given here.

As to `C[C@]1(CS(=O)(=O)c2ccc(F)cc2)NC(=O)N(c2ccc(C#N)c(C(F)(F)F)c2)C1=O`, in the test on LNCaP [1], the “growth inhibition (GI)” value was “Active”.

For `C[C@@](N)(CS(=O)(=O)c1ccc(F)cc1)C(=O)Nc1ccc(C#N)c(C(F)(F)F)c1`, the “growth inhibition (GI)” value in the test with LNCaP [1] is “Active”.

For the compound `CC(C)(C)S(=O)(=O)N[C@](C)(CS(=O)(=O)c1ccc(F)cc1)C(=O)Nc1ccc(C#N)c(C(F)(F)F)c1`, the “growth inhibition (GI)” value with LNCaP [1] and with LNCaP-AR was “Active” each time.

`C[C@@]1(COc2ccc(C#N)cc2)NC(=O)N(c2ccc(C#N)c(C(F)(F)F)c2)C1=O`: the result in [2] and in [3] was inactive.

Turning to `C[C@@]1(CS(=O)(=O)c2ccc(F)cc2)NC(=S)N(c2ccc(C#N)c(C(F)(F)F)c2)C1=O`, in the test on LNCaP [1], the “growth inhibition (GI)” value is “Active”.

In the case of `C[C@]1(CS(=O)(=O)c2ccc(F)cc2)NC(=S)N(c2ccc(C#N)c(C(F)(F)F)c2)C1=O`, the “growth inhibition (GI)” value in the test with LNCaP [1] was “Active”.

For the compound `Cc1ccc(S(=O)(=O)N[C@@](C)(CS(=O)(=O)c2ccc(F)cc2)C(=O)Nc2ccc(C#N)c(C(F)(F)F)c2)cc1`, the “growth inhibition (GI)” value with LNCaP [1] is “Active”.

As for `Cc1ccc(S(=O)(=O)N[C@](C)(CS(=O)(=O)c2ccc(F)cc2)C(=O)Nc2ccc(C#N)c(C(F)(F)F)c2)cc1`, the outcome in [2] was inactive. Further, the “growth inhibition (GI)” value with LNCaP [1] and in the test on LNCaP-AR was “Active” in each case. Further, the inhibition result in test [4] and in [8] was “Active” each time. Moreover, the Activity in the test on LNCaP [5] turned out to be 80.5%; in test [9], 91.6%. In addition, the CC50 (in the test with LNCaP [6]; in [7]) was 18.3 µM in each case.

With `CC(C)(C)S(=O)(=O)N[C@@](C)(CS(=O)(=O)c1ccc(F)cc1)C(=O)Nc1ccc(C#N)c(C(F)(F)F)c1`, the “growth inhibition (GI)” value in the test on LNCaP [1] was “Active”.

For `C[C@@]1(CS(=O)(=O)c2ccc(F)cc2)NC(=O)N(c2ccc(C#N)c(C(F)(F)F)c2)C1=O`, the “growth inhibition (GI)” value in the test on LNCaP [1] is “Active”.

As for `C[C@](O)(CS(=O)(=O)c1ccc(F)cc1)C(=O)Nc1ccc(C#N)c(C(F)(F)F)c1` [(R)-BICALUTAMIDE], the “growth inhibition (GI)” value in the test on LNCaP [1] was “Active”. This compound returned an IG50 in test [10] below 1.8 µM. In addition, the Activity (with LNCaP [5]; in test [9]) was 2.1% each time. In addition, the CC50 with LNCaP [6] is below 1.8 µM. Moreover, in the test on LNCaP-AR, the “growth inhibition (GI)” value was “inactive”.

As for `C[C@](N)(CS(=O)(=O)c1ccc(F)cc1)C(=O)Nc1ccc(C#N)c(C(F)(F)F)c1`, in the test with LNCaP [1], the “growth inhibition (GI)” value is “Active”.

For `C[C@](N)(COc1ccc(C#N)cc1)C(=O)Nc1ccc(C#N)c(C(F)(F)F)c1`, the result in test [3] was Active. Further, the inhibition entry in test [8] is “inactive”.
